Experimental data from different studies.
Each line is one published result; the experiments were not run side by side.
Target: Casein kinase I isoform gamma-3 (CSNK1G3, Homo sapiens, UniProt Q9Y6M4)

| SMILES | read-out | method | tested at | remaining binding [%] |
| --- | --- | --- | --- | --- |
| c1cncc(-c2cccc(Nc3nccc(NC4CCCCC4)n3)c2)c1 | binding | competition with immobilised ligand | 10 µM | 100 |
| Cc1cnc(Nc2ccc(C(=O)N3CCC(N4CCCC4)CC3)cc2)nc1-c1cc2ccccc2s1 | binding | competition with immobilised ligand | 1 µM | 100 |
| C[C@H]1CCN(c2nccc(-c3cnn4ncccc34)n2)C1 | binding |  | 1 µM | 91 |
| O=C(c1ccc(Nc2ncc(Cl)c(-c3cc4ccccc4s3)n2)cc1)N1CCC(N2CCCC2)CC1 | binding | competition with immobilised ligand | 1 µM | 100 |
| O=C1NC(c2ccccn2)Sc2ccccc21 (centres unmarked) | cell-free assay | competition with immobilised ligand | 1 µM | 100 |
| O=C(NCC1CCOCC1)c1n[nH]cc1NC(=O)c1c(F)cccc1F | binding | competition with immobilised ligand | 1 µM | 78 |
| CC1CCCN1c1nccc(-c2cnn3ncccc23)n1 (centres unmarked) | binding |  | 1 µM | 100 |
| CNC(=O)[C@@H]1CC[C@@H](n2c(-c3ccc4cnccc4c3)nc3ccc(C(=O)NCc4cccc(C(N)=O)c4)cc32)C1 | binding | competition with immobilised ligand | 1 µM | 100 |
| N[C@@H]1CCN(c2nccc(-c3cnn4ncccc34)n2)C1 | binding |  | 1 µM | 100 |
| CNCc1ccccc1-c1csc([C@H](C)Nc2nc(C)nc3cc(OC)c(OC)cc23)c1 | cell-free assay | competition with immobilised ligand | 1 µM | 93 |
| COc1cnc(Nc2cccc(S(N)(=O)=O)c2)nc1N1CCN(c2ccccc2)C(=O)C1 | binding | competition with immobilised ligand | 1 µM | 87 |
| CN(C)c1nccc(-c2cnc3ncccn23)n1 | binding |  | 1 µM | 70 |
| CCOCCn1cc(C(=O)Nc2ccc(-n3nc(-c4cccnc4)cc3C(F)(F)F)cn2)ccc1=O | cell-free assay | competition with immobilised ligand | 1 µM | 100 |
| CN(C)c1ncc(F)c(-c2cnn3ncccc23)n1 | binding |  | 1 µM | 100 |
| O=C(NCc1ncc(C(F)(F)F)cc1Cl)c1ccc2c(c1)C1(CCS(=O)(=O)CC1)[C@H](C1CC1)N2S(=O)(=O)c1ccc(F)cc1 | cell-free assay | competition with immobilised ligand | 1 µM | 100 |
| O=C(c1ccc(Nc2nccc(-c3cc4ccccc4s3)n2)cc1)N1CCC(N2CCCC2)CC1 | binding | competition with immobilised ligand | 1 µM | 100 |
| O=C(O)[C@H]1[C@H](Cn2nnc3ccccc3c2=O)CC[C@@H]1C(=O)c1ccc(OCCC2CCOCC2)cc1 | cell-free assay | competition with immobilised ligand | 1 µM | 100 |
| CCN1CCN(Cc2ccc(C(=O)Nc3ccc(C)c(Oc4ccc5c(c4)CC(=O)N5)c3)cc2C(F)(F)F)CC1 | binding | competition with immobilised ligand | 1 µM | 100 |
| Cc1c(C(=O)O)cc(-c2ccc(C3CCNCC3)cc2)c2ccc(-c3ccc(C(F)(F)F)cc3)cc12 | cell-free assay | competition with immobilised ligand | 1 µM | 100 |
| c1cnn2ncc(-c3ccnc(N4CCC45COC5)n3)c2c1 | binding |  | 1 µM | 100 |
